Reference: the EternaBench riboswitch data

Tested on: MS2 coat protein
Assay: apparent Kd, MS2 coat protein; higher = weaker binding; RNA-MaP array; tryptophan 2.4 mM where present
Summary of the method: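 Green signal from SNAP-549-labelled MS2 coat protein was normalised to red-channel RNA signal and to the median Fmax of control clusters. The protein was titrated from 0.7 or 1.5 nM, doubling to 3 µM, without and then with constant ligand, over designs transcribed by stalled E. coli RNA polymerase on Illumina sequencing-chip clusters, in 100 mM Tris-HCl pH 7.5, 80 mM KCl, 4 mM MgCl2, BSA, DTT, yeast tRNA and Tween-20. The apparent Kd is the median of filtered per-cluster binding-curve fits.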

[1] = designed as: ON switch for tryptophan, no ligand
[2] = ligand present: tryptophan, designed as: ON switch for tryptophan
[3] = designed as: OFF switch for tryptophan, no ligand
[4] = ligand present: tryptophan, designed as: OFF switch for tryptophan

Sequence	apparent Kd [1]	apparent Kd [2]	apparent Kd [3]	apparent Kd [4]
CGAGUGAGUUCAAUCGAAUAACGGUUUUCGCGAGGACCGGUACGGCCGCCACUCGUGUGAUAUCACACAUGAGGAUCACCCAUGU	37.9 nM	31.6 nM	–	–
AUAAAUAAUAAAUAAAAUAAAGUGGGUGAACGAGGACCGGUACGGCCGCCACUCGGACAUGAGGAUCACCCAUGUCCAUGUGAAA	–	–	17.2 nM	51.2 nM
AAGACAUGAGGAUCACCCAUGUCGUCUACACGAGGACCGGUACGGCCGCCACUCGUUUGCCAAUGAGCGCAUGCGGCCUGGGUAU	–	–	13.3 nM	24.1 nM
AAAACAUGAGGAUCACCCAUGUACAUGGGUCGAGGACCGGUACGGCCGCCACUCGCCGCCCGCCCGCCCGCCACCUCUCCCGCCC	69.9 nM	66.2 nM	–	–
UUGCCCAGUACGGCCGCCACUGUGUGCAGGGAGCCCAGGUCCACAUGAGGAUCACCCAUGUACAACAGGACCGGGUACUUGCAAU	–	–	9.36 nM	10.6 nM
AGAUGAGUCACGGCCGCCACUCUUAUCAGGAUCACCCAUGGUUGACAUGAGGAUCACCCAUGUAUGAGGACCGGGUGAUGAGCAU	–	–	12.2 nM	15.6 nM
GAAUAAGAAUCGGCCGCCACUCACAUGAGGAUCACCCAUGUACAUGAGGAACAUGAAAAUCACCCGAGGACCGGGAUAUAUGUUC	–	–	70 nM	66.9 nM
GAGUAGAGGACGGCCGCCACUAAACAUGAGGAUCACCCAUGUCGUGAUCCGUUACCUAGGGUAGAUAGGACCGGGUCAUGUAGUC	–	–	59.3 nM	45.9 nM
AAUGAGUGGUGGUCAAACAUGGGUGAUCAACGAGGACCGGUACGGCCGCCACUCGAUAACAUGAGGAUCACCCAUGUAAUAAUAA	–	–	234 nM	202 nM
AGAGCAUUGACGGCCGCCACUCAUGUCACAUGAGGAUCACCCAUGUGAUGGGUGAUAGCCCGGUUGAGGACCGGGUCAAUGCUCA	18.8 nM	19.4 nM	–	–
CUACAUUUGUAGAAACCGGUCAACAUUAUUCGAGGACCGGUACGGCCGCCACUCGUAUCAUUUGAUACAUGAGGAUCACCCAUGU	19.2 nM	22.6 nM	–	–
AUAUAUACAUGAGGAUCACCCAUGUUAUUUCGAGGACCGGUACGGCCGCCACUCGAUAGAGUAGAAGUAAAUUUUAAUUCAUGUA	14.3 nM	14.1 nM	–	–
AAUGUAUGGCACAUGAGGAUCACCCAUGUGCGAGGACCGGUACGGCCGCCACUCGGUCCUGGGAUCUUAAUACUAUACAUUAAUG	–	–	10.9 nM	28.2 nM
ACGUUUUAGUCGGCCGCCACUGAUCUCAUGUUCAACAUGAGGAUCACCCAUGUACCUUUUUUUAUCAGGACCGGGACGUAAUAGA	329 nM	62.3 nM	–	–
AUUAAGGAUAUAUAGAAGGCGGAGAAGAGACGAGGACCGGUACGGCCGCCACUCGUGUUAGUUAACAUGAGGAUCACCCAUGUAA	80.6 nM	18.7 nM	–	–
CAAAGUUCGUCUCUGGUCCUCUAAUCGGCUCGAGGACCGGUACGGCCGCCACUCGCCCGACAUGAGGAUCACCCAUGUCUGUAAA	–	–	13.2 nM	10.9 nM
GCCGCGGCCGGAAUAAACAUGGGUAAAUAACGAGGACCGGUACGGCCGCCACUCGAGAUAAAUAACAUGAGGAUCACCCAUGUAC	–	–	163 nM	80.3 nM
GCUGUGAAGUCGGCCGCCACUGGUUAGUUUUACCUCAUGUAACAUGAGGAUCACCCAUGUAAUUUCAGGACCGGGACAACAGCAA	–	–	278 nM	852 nM
AAUCAUGAAAACAUGACAUGAGGAUCACUCCGAGGACCGGUACGGCCGCCACUCGCGAGGAGGCACAUGAGGAUCACCCAUGUUA	69 nM	82.7 nM	–	–
GUGCCGCAUUCACAUGAGGAUCACCCAUGUCGAGGACCGGUACGGCCGCCACUCGACGUGCUUACAGGUCCUUUACGGCCCAAUA	–	–	38.1 nM	18.8 nM
CUACAUUUGUAGAAACCGGUCAACAUUAUUCGAGGACCGGUACGGCCGCCACUCGUAUAAUUUAAUACAUGAGGAUCACCCAUGU	14.6 nM	15.9 nM	–	–
AUGCAGAACACGGCCGCCACUCCAUGUAUACAUGAGGAUCACCCAUGUAAUUUGUAUUUUUUAUAGAGGACCGGGUGAAAUGCAA	33.5 nM	18.2 nM	–	–

Sequence	apparent Kd [1]	apparent Kd [2]	apparent Kd [3]	apparent Kd [4]
CUAAAUAUAACGGCCGCCACUUACUCAUGAGGUAACAACAUGAGGAUCACCCAUGUUUGAGGAUCAAGGACCGGGUUAUAUUUAG	25.6 nM	19 nM	–	–
CGAGUGCUGUCGGCCGCCACUGCACAUGAGGAUCACCCAUGUAAAAGCUGGCUGUGACUGGUGUUCAGGACCGGGACAGGGUCUU	–	–	10.7 nM	25.4 nM
AGCCACUCGAGUGAUCCUCACGAGUGGCAACGAGGACCGGUACGGCCGCCACUCGAAUAAACAUGAGGAUCACCCAUGUAAUAAU	70.5 nM	49.1 nM	–	–
ACUACAAAGUAGUAUAUACGAAAGUAUAGACGAGGACCGGUACGGCCGCCACUCGGUACCGGAAACACAUGAGGAUCACCCAUGU	–	–	20.6 nM	17.6 nM
GACUAUAUGAUAUGUCAGAAAUCCUCGAAACGAGGACCGGUACGGCCGCCACUCGAGUGAUAAACAUGAGGAUCACCCAUGUAAA	–	–	22.5 nM	51.9 nM
GGUUACUCUACGGCCGCCACUGUAAAGUAAAGAUUACUGUACAUGACAUGAGGAUCACCCAUGUACAGGACCGGGUAGUGUAACC	23.1 nM	21.5 nM	–	–
AGUACAUGAGGAUCACCCAUGUAUCGGUACCGAGGACCGGUACGGCCGCCACUCGCAGGACAUGAGGAUCACCCAUGUGCCGCCG	18.9 nM	23.8 nM	–	–
CACGAUUUGUCGGCCGCCACUAAGGUAACUCUUCUCACAUGAGGAUCACCCAUGUGCCCGAAGCUUAGGACCGGGAUAAUGGGUG	118 nM	40.8 nM	–	–
CGACUGUAAAGUCGACCGGUCAUCAAUAAUCGAGGACCGGUACGGCCGCCACUCGAUGUGAUUUCACAUGAGGAUCACCCAUGUA	23.9 nM	22.2 nM	–	–
ACAUUAGCCACGGCCGCCACUGCUUUAUGAUUAUAAGGAUUAAUGAACAUGAGGAUCACCCAUGUCAGGACCGGGUGCCUACCAU	29.8 nM	29.7 nM	–	–
ACAUGAGGAUCACCCAUGUCAUGAGGUUCACGAGGACCGGUACGGCCGCCACUCGACAUGAGGGUCACCCGUGAACGGAACACCC	14.8 nM	20 nM	–	–
CGAGUAGGUUCAAUCGAAUAACGGUUUUCGCGAGGACCGGUACGGCCGCCACUCGUGUGAUAUCACACAUGAGGAUCACCCAUGU	45 nM	33.8 nM	–	–
GGCACAUAGUCGGCCGCCACUAGAUUUUAGUGGAAUAACAUGAGGAUCACCCAUGUAUUUGGGACUAGGACCGGGACUAUGUGCC	–	–	32.8 nM	22.2 nM
ACAUGAGGAUCACCCAUGUUAAACAGGGUGCGAGGACCGGUACGGCCGCCACUCGGACAUUAUUACGAGUGAAUGGCAACGAUGU	–	–	15.8 nM	15.4 nM
UAUCGUCAGACGGCCGCCACUAGAACAUGAGGAUCACCCAUGUAGGUCCUAGAUUCCUCAAUAACUAGGACCGGGUCUGACGAAU	–	–	140 nM	97.3 nM
AUUCAUGGAAACAUGACAUAGGGAUCUAGCCGAGGACCGGUACGGCCGCCACUCGCUUGGAGGCACAUGAGGAUCACCCAUGUUA	145 nM	48.7 nM	–	–
AUAACGAGUGGUGGAAUACAUGGGUGAUAACGAGGACCGGUACGGCCGCCACUCGAUAACAUGAGGAUCACCCAUGUAAUAAUAA	–	–	161 nM	31.1 nM
AUAUAUACAUGAGGAUCACCCAUGUUAUUUCGAGGACCGGUACGGCCGCCACUCGAUAGAGUAGAAGUAACAUUUGUUAGAUGUA	19.7 nM	13.9 nM	–	–
AACGUCUUGUCGGCCGCCACUGUAUGGUGCGUGACAUGAAACAUGAGGAUCACCCAUGUAGCAUGCAGGACCGGGACAGUGCCAA	–	–	9.84 nM	17.8 nM
AGCCACUCGAGUGAUCCUCACGAGUGGCUACGAGGACCGGUACGGCCGCCACUCGAAUUAACAUGAGGAUCACCCAUGUAAUCAC	65.5 nM	50.2 nM	–	–
GCUAGGUCAUCGGCCGCCACUAACGAUGGCUCCGACAUGAGGAUCACCCAUGUGCCACAUGCGCAUAGGACCGGGAUGACCUAGC	18.5 nM	14.3 nM	–	–
UACUUGCUGACGGCCGCCACUAGUACAUGAGGAUCACCCAUGUACGGUCGCCCGGUGUGAUCCACUAGGACCGGGUCAGCAAGAU	–	–	38.3 nM	124 nM
